Active and inactive are the calls of the source. The calls are words filed in the database; no cut-off is given here.
Key:
[1] = tested on: HT-29; assay: Inhibition of Wnt signaling in human HT29 cells assessed as beta-catenin dephosphorylation at S33/37/T41 residues at 25 uM after 24 hrs by Western blot analysis; assay type: cell-based
Procedure, shortened: (§1)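 After 24 h exposure, HT-29 cells were washed in cold PBS, lysed on ice for 30 min and cleared at 15 000 g, 4 °C. 10 µg protein was run on 12% SDS-PAGE and transferred to PVDF. Blots were probed with specific primary antibodies, then peroxidase-labelled secondaries, and developed by ECL. β-actin re-probing served as the loading control.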

[2] = tested on: HT-29; assay: Inhibition of Wnt/beta-catenin signaling in human HT29 cells assessed as increase in p21 protein expression at 25 uM after 24 hrs by Western blot analysis; assay type: cell-based; procedure, shortened: as §1
[3] = tested on: HT-29; assay: Cell cycle arrest in human HT-29 cells assessed as reduction of cells in S phase at 25 uM after 24 hrs by flow cytometry; assay type: functional, cell-based
Procedure, shortened: (§2)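 Exponentially growing HT-29 cells (1.5 × 10^5) were treated with the compounds for 24 h, then collected and fixed in ice-cold 70% ethanol. Fixed cells were treated with lysis buffer holding RNase A and 0.1% Triton X-100, stained with PI and analysed for DNA content by flow cytometry.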

[4] = tested on: HT-29; assay: Inhibition of Wnt/beta-catenin signaling in human HT29 cells assessed as effect on c-myc mRNA expression at 25 uM after 24 hrs by quantitative real-time PCR assay; assay type: cell-based
Procedure, shortened: (§3)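 Total RNA was extracted with TRIzol from HT-29 cells treated for 24 h. Transcripts were measured by real-time RT-PCR with GUS as the reference gene, and expression was expressed relative to untreated cells.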

[5] = tested on: HT-29; assay: Inhibition of Wnt signaling in human HT29 cells assessed as inhibition of beta-catenin-mediated Tcf/Lef transcriptional activity at 25 uM after 24 hrs by dual luciferase reporter gene assay relative to control in presence of GSK-3beta inhibitor LiCl; assay type: cell-based
Procedure, shortened: (§4)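 HT-29 cells (1.4 x 10^4) were co-transfected with 1 µg BAT-LUX, which carries 7 TCF sites and the siamois promoter driving firefly luciferase, plus 1 µg Renilla vector. Cells were then treated at 37 °C for 24 h, with or without the GSK-3β inhibitor LiCl. Dual-Glo readout; values are the mean firefly/Renilla ratio.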

[6] = tested on: HT-29; assay: Cell cycle arrest in human HT-29 cells assessed as accumulation of cells at G1 phase at 25 uM after 24 hrs by flow cytometry; assay type: functional, cell-based; procedure, shortened: as §2
[7] = tested on: A549; assay: Antiproliferative activity against human A549 cells after 72 hrs by MTT assay; assay type: functional; conditions: A549, 72 h
Procedure, shortened: (§5)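 Cells grown in DMEM with 10% FBS, penicillin G, streptomycin and L-glutamine, seeded 7 x 10^3 per well, left 24 h, then exposed to scalar concentrations in complete medium for 72 h at 37 °C, 5% CO2. Viability read by MTT; IC50 taken as the concentration giving 50% inhibition of proliferation.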

[8] = tested on: HT-29; assay: Inhibition of Wnt/beta-catenin signaling in human HT29 cells assessed as downregulation of cyclin D1 protein expression at 25 uM after 24 hrs by Western blot analysis; assay type: cell-based; procedure, shortened: as §1
[9] = tested on: Danio rerio; assay: Inhibition of Wnt/beta-catenin signaling in zebrafish larvae assessed as inhibition of Tcf/Lef transcriptional activity measured as pericardial edema at 10 uM after 72 hrs by GFP reporter assay; assay type: functional, organism-based
Procedure, shortened: (§6)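 TCF/LEF-GFP reporter zebrafish were exposed from 24 hours post-fertilization for 72 h, with compounds dissolved in E3 medium that was renewed daily. GFP in the head and intestine was imaged by fluorescence stereomicroscope at 8X, alongside bright-field images.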

[10] = tested on: HT-29; assay: Antiproliferative activity against human HT-29 cells after 72 hrs by MTT assay; assay type: functional; conditions: HT-29, 72 h; procedure, shortened: as §5
[11] = tested on: HT-29; assay: Cell cycle arrest in human HT-29 cells assessed as reduction of cells in G2/M phase at 25 uM after 24 hrs by flow cytometry; assay type: functional, cell-based; procedure, shortened: as §2
[12] = tested on: LoVo; assay: Antiproliferative activity against human LoVo cells after 72 hrs by MTT assay; assay type: functional; procedure, shortened: as §5
[13] = Antiproliferative activity against human fibroblasts after 72 hrs by MTT assay; assay type: cell-based, Fibroblast
[14] = organism: Danio rerio; assay: Toxicity in zebrafish larvae assessed as mortality at 25 uM treated for 7 days; assay type: organism-based; conditions: in vivo, 168 h
Procedure, shortened: (§7)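 Wild-type zebrafish larvae raised under standard conditions were exposed to compounds dissolved in E3 medium. The medium containing compound was renewed every day for 7 days. The read-out was survival rate (mortality) at the end of exposure.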

[15] = tested on: HT-29; assay: Inhibition of Wnt/beta-catenin signaling in human HT29 cells assessed as increase in phosphorylated c-myc level at 25 uM after 24 hrs by Western blot analysis; assay type: cell-based; procedure, shortened: as §1
[16] = organism: Danio rerio; assay: Inhibition of Wnt/beta-catenin signaling in zebrafish larvae assessed as inhibition of Tcf/Lef transcriptional activity measured as thinner intestine at 10 uM after 72 hrs by GFP reporter assay; assay type: functional, organism-based; procedure, shortened: as §6
[17] = tested on: HT-29; assay: Inhibition of Wnt signaling in human HT29 cells assessed as inhibition of beta-catenin-mediated Tcf/Lef transcriptional activity after 24 hrs by dual luciferase reporter gene assay relative to control; assay type: cell-based; conditions: HT-29, 24 h
[18] = tested on: HT-29; assay: Inhibition of Wnt/beta-catenin signaling in human HT29 cells assessed as downregulation of cyclin B1 protein expression at 25 uM after 24 hrs by Western blot analysis; assay type: cell-based; procedure, shortened: as §1
[19] = tested on: HT-29; assay: Inhibition of Wnt/beta-catenin signaling in human HT29 cells assessed as decrease in TCF4 mRNA expression at 25 uM after 24 hrs by quantitative real-time PCR assay; assay type: cell-based; procedure, shortened: as §3
[20] = tested on: HT-29; assay: Inhibition of Wnt/beta-catenin signaling in human HT29 cells assessed as decrease in TCF1 protein level at 25 uM after 24 hrs by Western blot analysis; assay type: cell-based; procedure, shortened: as §1
[21] = tested on: HT-29; assay: Inhibition of Wnt signaling in human HT29 cells assessed as inhibition of beta-catenin-mediated Tcf/Lef transcriptional activity at 25 uM after 24 hrs by dual luciferase reporter gene assay relative to control; assay type: cell-based; procedure, shortened: as §4
[22] = tested on: HT-29; assay: Inhibition of Wnt/beta-catenin signaling in human HT29 cells assessed as GSK3-beta dephosphorylation at Ser21/Ser9 residues at 25 uM after 24 hrs by Western blot analysis; assay type: cell-based; procedure, shortened: as §1
[23] = tested on: HT-29; assay: Inhibition of Wnt/beta-catenin signaling in human HT29 cells assessed as […] in axin2 mRNA expression at 25 uM after 24 hrs by quantitative real-time PCR assay; assay type: cell-based; procedure, shortened: as §3
[24] = organism: Danio rerio; assay: Inhibition of Wnt/beta-catenin signaling in zebrafish larvae assessed as inhibition of Tcf/Lef transcriptional activity measured as dysmorphic craniofacial features at 10 uM after 72 hrs by GFP reporter assay; assay type: functional, organism-based; procedure, shortened: as §6
[25] = tested on: HepG2; assay: Antiproliferative activity against human HepG2 cells after 72 hrs by MTT assay; assay type: functional; conditions: HepG2, 72 h; procedure, shortened: as §5
[26] = organism: Danio rerio; assay: Toxicity in zebrafish larvae assessed as mortality at 5 to 25 uM treated for 7 days; assay type: organism-based; conditions: in vivo, 168 h; procedure, shortened: as §7
[27] = organism: Danio rerio; assay: Toxicity in zebrafish larvae assessed as mortality at 1 uM treated for 7 days; assay type: organism-based; conditions: in vivo, 168 h; procedure, shortened: as §7
[28] = tested on: HT-29; assay: Inhibition of Wnt/beta-catenin signaling in human HT29 cells assessed as […] protein level at 25 uM after 24 hrs by Western blot analysis; assay type: cell-based; procedure, shortened: as §1
[29] = tested on: HT-29; assay: Inhibition of Wnt signaling in human HT29 cells assessed as increase in cytoplasmic beta-catenin at 25 uM after 24 hrs by fluorescence microscopy; assay type: cell-based
Procedure, shortened: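 Cells were fixed in cold 4% formaldehyde for 15 min and stained with anti-β-catenin (mouse, 1:50), then an Alexa-conjugated secondary, with DAPI counterstain. Images were taken on a video-confocal microscope with a 60x objective.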

[30] = organism: Danio rerio; assay: Inhibition of Wnt/beta-catenin signaling in zebrafish larvae assessed as inhibition of Tcf/Lef transcriptional activity at 10 uM after 72 hrs by GFP reporter assay; assay type: functional, organism-based; procedure, shortened: as §6
[31] = organism: Danio rerio; assay: Inhibition of Wnt/beta-catenin signaling in zebrafish larvae assessed as inhibition of Tcf/Lef transcriptional activity measured as thinner intestine at 1 uM after 72 hrs by GFP reporter assay; assay type: functional, organism-based; procedure, shortened: as §6

Cc1ccn2cc(-c3ccc(N(Cc4ccccc4)Cc4ccccc4)cc3)nc2c1
inhibition [1]: Active
inhibition [2]: Active
Activity [3]: Active
inhibition [4]: inactive
inhibition [5]: Active
Activity [6]: Active
GI50 [7]: 17.2 µM
inhibition [8]: Active
inhibition [9]: Active
GI50 [10]: 6.9 µM
Activity [11]: Active
GI50 [12]: 5.7 µM
GI50 at 72 h [13]: 52.3 µM
Activity [14]: Toxic
inhibition [15]: Active
inhibition [16]: Active
IC50 [17]: 24.1 µM
inhibition [18]: Active
inhibition [19]: Active
inhibition [20]: Active
inhibition [21]: Active
inhibition [22]: inactive
inhibition [23]: Active
inhibition [24]: Active
GI50 [25]: 18.4 µM

Cc1ccc2nc(-c3ccc(NCc4ccccc4)cc3)cn2c1
inhibition [1]: Active
inhibition [2]: Active
Activity [3]: inactive
inhibition [4]: inactive
inhibition [5]: Active
Activity [26]: Toxic
Activity [6]: inactive
GI50 [7]: 56.1 µM
inhibition [8]: Active
GI50 [10]: 8.8 µM
Activity [27]: Non-toxic
Activity [11]: inactive
GI50 at 72 h [13]: > 100 µM
inhibition [15]: Active
IC50 [17]: 11.1 µM
inhibition [18]: Active
inhibition [28]: Active
inhibition [19]: Active
inhibition [21]: Active
inhibition [22]: inactive
inhibition [23]: Active
GI50 [25]: > 100 µM

Cc1cc(O)n2cc(-c3ccc([N+](=O)[O-])cc3)nc2n1
inhibition [2]: Active
Activity [3]: inactive
inhibition [4]: inactive
inhibition [5]: Active
Activity [6]: inactive
GI50 [7]: 38.9 µM
inhibition [8]: Active
GI50 [10]: 90.1 µM
Activity [11]: inactive
GI50 [12]: 87.6 µM
GI50 at 72 h [13]: > 100 µM
inhibition [15]: Active
IC50 [17]: 10.4 µM
inhibition [18]: Active
inhibition [28]: Active
inhibition [19]: Active
inhibition [21]: Active
inhibition [22]: inactive
inhibition [23]: Active
GI50 [25]: > 100 µM
inhibition [29]: Active

O=C(Nc1cccc2cccnc12)c1ccc(N2C(=O)[C@@H]3[C@H](C2=O)[C@@H]2C=C[C@H]3C2)cc1
inhibition [5]: Active
GI50 [7]: > 100 µM
GI50 [10]: > 100 µM
GI50 [12]: 63.1 µM
inhibition [30]: Active
inhibition [21]: Active
inhibition [23]: Active
GI50 [25]: 95.4 µM

CC(=O)Nc1cc(=O)n(Cc2ccccc2)c(SCc2ccccc2)n1
inhibition [31]: Active
Activity [26]: Toxic
GI50 [7]: 50.4 µM
GI50 [10]: 79.3 µM
Activity [27]: Non-toxic
GI50 [12]: 56.3 µM
IC50 [17]: 35.6 µM
GI50 [25]: 71.7 µM

— ChEMBL document CHEMBL3286382, “Synthesis and biological evaluation of imidazo[1,2-a]pyrimidines and imidazo[1,2-a]pyridines as new inhibitors of the Wnt/β-catenin signaling” (Eur J Med Chem, 2014)
